Rin1 Abl inh: inhibitors of human Rin1-Abl protein interaction; P00519+Q13671; AID 588664; TR-FRET Rin1/Abl binding, biochemical; inhibition, % at 7.35 µM; 360,000 tested, 0.4% active; in the data active = inhibition above about 5%, passing the limit was not always enough
H9c2 protect: myocardial damage modulation in H9c2 cells; H9c2 cardiomyocytes, H2O2 injury protection, ATPLite, 2 h; protection from H2O2 cell death, % at 20 µM; 360,000 tested, 0.63% active;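 active = compounds giving at least 50% protection of heart cells from peroxide-induced death in the single-dose screen, raw or plate-pattern-corrected value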
PKA-R1A activ: PKA-R1A complex activation | activation, % at 11.4 µM | 340,000 tested, 0.083% active | AID 504707 | PKA-R1A dissociation, Cy5-IP20 fluorescence polarization; scaled: DMSO 0%, 113 µM cGMP 100% | P00514+P68181;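 active = percent activation above the mean of all tested compounds plus 3 SD, cut at about 19% in these data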;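 also: higher means more PKAc released from R1A so a rise in polarization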
Tb MetRS inh: Trypanosoma brucei MetRS inhibition. purified T. brucei MetRS, ATP depletion, Kinase-Glo luminescence. inhibition, % at 11.9 µM. 360,000 tested, 0.4% active. AID 624268;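 active = inhibition above a per-plate cutoff of the control wells' mean inhibition plus 3 SD, cut at about 5.5% in these data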
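Measured by: Kinase-Glo luciferase luminescence reporting remaining unconsumed ATP. Material: purified T. brucei MetRS enzyme. Doses: 11.9 µM compound single dose, 0.9% DMSO. Medium: HEPES buffer containing pyrophosphatase, BSA, spermine, DTT. Times: 15 min preincubation, 2 h reaction, all 25 °C. Reagent: methionine, ATP and bulk E. coli tRNA.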
PKA-R2B activ: activates the human PKA-R2B holoenzyme complex | activation, % at 11.4 µM | PKA-R2B holoenzyme dissociation, Cy5-IP20 fluorescence polarization; R2B truncated from residue 108, S112A mutant; 0% DMSO only, 100% 113 µM cGMP | 340,000 tested, 0.079% active | P22694+P31323;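 active = activation above a cutoff set at the mean over all compounds plus 3 SD, cut at about 18% in these data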;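 also: higher means more holoenzyme dissociation and a rise in polarization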
Target sequence (P31323 whole entry, looked up, other chains not shown, the tested form may be a part): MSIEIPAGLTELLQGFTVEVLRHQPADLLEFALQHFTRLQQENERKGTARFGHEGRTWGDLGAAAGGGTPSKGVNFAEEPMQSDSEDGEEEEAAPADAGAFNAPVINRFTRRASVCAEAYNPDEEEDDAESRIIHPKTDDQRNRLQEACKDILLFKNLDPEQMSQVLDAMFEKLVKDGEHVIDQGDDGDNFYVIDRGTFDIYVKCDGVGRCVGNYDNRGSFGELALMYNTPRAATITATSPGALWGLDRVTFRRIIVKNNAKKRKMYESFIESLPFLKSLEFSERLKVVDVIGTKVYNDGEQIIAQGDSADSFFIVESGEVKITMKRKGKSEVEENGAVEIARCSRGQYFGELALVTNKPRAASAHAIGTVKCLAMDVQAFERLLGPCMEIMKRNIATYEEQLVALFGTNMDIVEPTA
Rin1 Abl conf: confirmation of inhibitors of human Rin1-Abl interaction; shares compounds with Rin1 Abl inh; TR-FRET Rin1-Abl binding, purified proteins; inhibition, % at 7.35 µM; 1,300 tested, 49% active
GFP quencher: GFP fluorescence interference artifact. shares compounds with Rin1 Abl inh. inhibitors/quenchers counterscreen. inhibition, % at 6.75 µM. 1,300 tested, 8.5% active;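 also: ABL1-eGFP fusion protein alone without its partner RIN1-SBP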
GFP quench dose: quenches GFP in dose response, Rin1-Abl counter-screen | shares compounds with Rin1 Abl inh | GFP fluorescence interference/quenching counterscreen | IC50, µM | 230 tested, under 10 active | AID 602182; call rule not given here;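 also: ABL1-eGFP fusion protein alone without its RIN1 binding partner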
Of the large screens only hits and unclear results are named; the others gave an inactive call (follow-up assays come after a bar, where shown). Shown are actives, neighbours in structure and some others; about 1.5% of the full set was active somewhere. Rule as the data show it, unless noted: active = inhibition above about 6.5%; inactive = the rest.

C[N+]1(C)C2CC(OC(=O)[C@H](CO)c3ccccc3)CC1C1OC12 (stereo partly drawn)	none
CC12CCC3C(CC=C4CC5(CCC43C)OCCO5)C1CCC2=O (stereo not drawn)	none
CSCCC(c1nnnn1Cc1ccccc1)N1CCC(n2c(=O)[nH]c3ccccc32)CC1 (stereo not drawn)	none (no result: PKA-R1A activ, PKA-R2B activ)
N#CC(C#N)=C(C#N)c1ccc(Nc2ccccc2)cc1	none
O=C1C(=O)c2cccc3cccc1c23	none
CSCCC(c1nnnn1C1CCCCC1)N1CCC(n2c(=O)[nH]c3ccccc32)CC1 (stereo not drawn)	Rin1 Abl inh 53 (no result: PKA-R1A activ, PKA-R2B activ) | Rin1 Abl conf 44 | GFP quencher inactive | GFP quench dose inactive
Cc1cccc(C)c1OC(=O)Cc1ccccc1	none
O=c1[nH]c2ccccc2n1C1CCN(C(c2nnnn2C2CCCC2)C2CC2)CC1 (stereo not drawn)	Rin1 Abl inh 31 (no result: PKA-R1A activ, PKA-R2B activ) | Rin1 Abl conf 23 | GFP quencher inactive | GFP quench dose inactive
NC(=O)c1cn(C2CCCCC2)c2ccccc2c1=O	Rin1 Abl inh 10 | Rin1 Abl conf 11 | GFP quencher inactive
Oc1ccc(C[C@H]2NCCc3cc(O)c(O)cc32)cc1O	Rin1 Abl inh 62, H9c2 protect 57 | Rin1 Abl conf 70 | GFP quencher inactive | GFP quench dose inactive
O=C1CC=C2C3CC4N(CCC45c4cc(O)c(O)cc4N1C25)CC3=CCBr (stereo not drawn)	Rin1 Abl inh 31
COC(=O)CCCNC(=O)CN1CC(c2ccccc2)CC1=O (stereo not drawn)	none
CN1CCN(Cc2nc3ccccc3c(=O)[nH]2)CC1	H9c2 protect 55
CSCCC(c1nnnn1C1CCCC1)N1CCC(n2c(=O)[nH]c3ccccc32)CC1 (stereo not drawn)	Rin1 Abl inh 19 (no result: PKA-R1A activ, PKA-R2B activ) | Rin1 Abl conf 20 | GFP quencher inactive | GFP quench dose inactive
O=c1[nH]c2ccccc2n1C1CCN(C(c2nnnn2C2CCCCC2)C2CC2)CC1 (stereo not drawn)	Rin1 Abl inh 74 (no result: PKA-R1A activ, PKA-R2B activ) | Rin1 Abl conf 74 | GFP quencher inactive | GFP quench dose inactive
O=C1C(=O)c2ccccc2-c2ccccc21	Tb MetRS inh 38
CN1C(=O)/C(=C/C=C/c2ccco2)C(=O)NC1=S	Rin1 Abl inh 5.4
CCN1CCN(c2nc3c(c(=O)[nH]2)CCCC3)CC1	H9c2 protect 62
COc1cc(/C=C/c2nc3ccccc3c(=O)n2-c2ccc(O)cc2)ccc1O	H9c2 protect 66
O=[N+]([O-])c1ccc(Cl)cc1	none
O=C(N/N=C/c1c(O)n(CCC2=CCCCC2)c(=O)[nH]c1=O)c1ccccc1	none
CC(C)(C)n1nnnc1C(C1CC1)N1CCC(n2c(=O)[nH]c3ccccc32)CC1 (stereo not drawn)	none (no result: PKA-R1A activ, PKA-R2B activ)
Cc1c(C(=O)N2CCC3(CC2)OCCO3)sc2ncnc(N3CCN(c4ccccn4)CC3)c12	none
CSCCC(c1nnnn1-c1c(C)cccc1C)N1CCC(n2c(=O)[nH]c3ccccc32)CC1 (stereo not drawn)	none (no result: PKA-R1A activ, PKA-R2B activ)
